# Mdm2 MdmX PPI: human Mdm2/MdmX binding inhibition; O15151+Q00987; SaOS-2 split-luciferase Mdm2/MdmX complementation, luminescence; inhibition, % at 8 µM; hit rate 3% among 330,000;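 active = inhibition of at least 50% at 8 µM in the primary screen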
# Target sequence (O15151 whole entry, looked up): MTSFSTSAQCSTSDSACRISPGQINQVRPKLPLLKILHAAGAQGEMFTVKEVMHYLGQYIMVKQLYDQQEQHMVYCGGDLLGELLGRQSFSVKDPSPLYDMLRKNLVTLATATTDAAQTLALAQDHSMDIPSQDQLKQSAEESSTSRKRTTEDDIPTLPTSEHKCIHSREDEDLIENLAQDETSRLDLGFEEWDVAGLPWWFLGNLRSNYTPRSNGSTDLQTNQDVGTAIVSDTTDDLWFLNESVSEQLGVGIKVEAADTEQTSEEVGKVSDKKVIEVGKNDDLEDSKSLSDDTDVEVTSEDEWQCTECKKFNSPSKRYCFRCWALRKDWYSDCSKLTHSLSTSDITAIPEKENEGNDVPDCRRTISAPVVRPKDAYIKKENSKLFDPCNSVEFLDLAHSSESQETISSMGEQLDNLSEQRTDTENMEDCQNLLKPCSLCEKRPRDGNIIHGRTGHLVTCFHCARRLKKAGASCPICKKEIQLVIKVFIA
# Target sequence (Q00987 whole entry, looked up): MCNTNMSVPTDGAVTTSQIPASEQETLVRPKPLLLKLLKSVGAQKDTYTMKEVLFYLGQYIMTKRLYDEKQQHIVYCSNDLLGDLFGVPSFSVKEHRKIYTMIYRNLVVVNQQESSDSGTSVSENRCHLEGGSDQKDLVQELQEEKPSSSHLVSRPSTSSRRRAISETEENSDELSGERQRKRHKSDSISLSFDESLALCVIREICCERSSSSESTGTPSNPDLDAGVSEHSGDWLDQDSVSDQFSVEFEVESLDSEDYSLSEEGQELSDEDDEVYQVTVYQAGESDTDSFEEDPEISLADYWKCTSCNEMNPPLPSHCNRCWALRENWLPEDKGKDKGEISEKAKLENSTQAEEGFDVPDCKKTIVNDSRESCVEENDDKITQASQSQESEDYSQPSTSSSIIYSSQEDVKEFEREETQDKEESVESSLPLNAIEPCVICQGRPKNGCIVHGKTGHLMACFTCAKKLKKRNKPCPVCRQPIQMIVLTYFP
# CSC inhib: cancer stem cell inhibition | cancer stem cell-like cells viability, luminescence | inhibition, % at 7.5 µM | hit rate 1.1% among 300,000; in the data active = inhibition above about 75%; tested in HMLE shEcad cells
# SKKanGAS inh: SKKanGAS growth inhibition. S. pyogenes SKKanGAS, kanamycin growth, BacTiter-Glo, 6 h. inhibition, % at 7.5 µM. hit rate 1.3% among 300,000. AID 1662;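 active = mean replicate score, as percent of positive control median, at least 50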;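 also: strain carries kanamycin resistance gene driven by streptokinase promoter and grows in 40 µg/ml kanamycin; loss of luminescence reflects streptokinase promoter inhibition or plain growth inhibition; 0% = median of DMSO wells and 100% = positive control at its reference dose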
# Beta cell apopt: blocks beta cell apoptosis. INS-1E cytokine-induced death, ATP luminescence, 48 h; percent of positive-control rescue, neutral wells zero. protection from apoptosis, % (test concentration not listed). hit rate 0.8% among 300,000;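 active = Every replicate reaches about 75%, or at least half do and their mean reaches it too, limit read from the data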;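 also: 0% = cytokine-treated negative control wells and 100% = positive control rescue; higher means more ATP so stronger rescue from cytokine killing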
# Calb FLC: affects C. albicans growth with fluconazole; growth inhibition, % (concentration not given with the values); hit rate 0.57% among 300,000; C. albicans CaCi-2 (fluconazole-resistant clinical isolate) + fluconazole, Alamar Blue growth, 48 h;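 active = growth inhibition above about 58% in most replicates, limit read from the data, passing the limit was not always enough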;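 also: all wells also contain fluconazole at 8 µg/ml as a sub-toxic cotreatment; 0% = median of DMSO wells and 100% = median of geldanamycin control wells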
# T cruzi repl: blocks replication of Trypanosoma cruzi. inhibition, % (no concentration beside the values). hit rate 1.4% among 300,000. T. cruzi beta-gal in NIH3T3, luminescence, 90 h;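 active = mean inhibition across valid replicates above about 55%, limit read from the data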;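 also: signal also drops with host cell toxicity which is not excluded here; 0% = plate median of DMSO wells and 100% = zero luminescence signal; higher percent means less beta-gal luminescence so fewer parasites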
#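 Incubation – ≥90 h infection period, 3 h prior cell attachment · System – NIH/3T3 fibroblasts plus reporter T. cruzi · Doses – compound pinned at 50 nL/well, DMSO · Read-out basis – percent inhibition of parasite-derived β-gal signal · Signal – luminescent β-galactosidase signal after 60 min lysis · Also added – 5000 T. cruzi trypomastigotes/well · Medium – Low-serum DMEM with 2% FBS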
# Mdm2-MdmX conf: human Mdm2/MdmX binding inhibition, confirmed; AID 489028; inhibition, % at 8 µM; shares compounds with Mdm2 MdmX PPI; hit rate 55% among 10,000; luminescent assay; in the data active = inhibition above about 40%
# Full FLuc ctr: inhibits full-length luciferase, flagging false Mdm2/MdmX hits; shares compounds with Mdm2 MdmX PPI; SaOS-2 full-length luciferase counterscreen, luminescence; inhibition, % at 8 µM; hit rate 77% among 6,200;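 active = mean inhibition at 8 µM reaching about 37%, which flags the compound as non-specific, limit read from the data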;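 also: p53-null SaOS-2 cells with luciferase driven by a doxycycline-inducible promoter; compound on cells about two nights before reading with doxycycline added after day one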
# * marks the source's active call; other numbers are inactive results; ? = inconclusive; . = no result shown. Shown are actives, neighbours in structure and some others; about 5.7% of the full set was active somewhere.
SMILES,Mdm2 MdmX PPI,CSC inhib,SKKanGAS inh,Beta cell apopt,Calb FLC,T cruzi repl,Mdm2-MdmX conf,Full FLuc ctr
CN(C)C(=O)CCc1ccc2c3c([nH]c2c1)[C@]1(CCC2CCCC2)[C@@H](C(=O)N2CCOCC2)C[C@H](CC(=O)NCC24CC5CC(CC(C5)C2)C4)C(=O)N1CC3,70.0*,.,.,.,.,.,63.2*,43.9*
CCCCNc1ncnc2c1cnn2-c1ccccc1,-34.3,-13.5,-7.7,5.0,.,3.1,.,.
O=C(Nc1ccc(N2CCCCC2)c(Cl)c1)c1cccnc1,66.5*,.,-3.1,-0.4,7.5,-7.0,46.4*,49.6*
Cc1cccc(C)c1NC(=O)C(=O)NCC1CCCN1S(=O)(=O)c1ccccc1 (stereo not drawn),2.2,.,-1.9,-0.4,0.9,15.4,.,.
COCCN(C(=O)COC(=O)/C=C/c1cccc(OC)c1)c1c(N)n(CC(C)C)c(=O)[nH]c1=O,-8.5,.,.,.,.,.,.,.
CCc1ccc(C(=O)C(C)OC(=O)Cc2n[nH]c(=O)c3ccccc23)cc1 (stereo not drawn),58.6*,.,0.1,16.5,-9.2,-8.9,74.2*,57.7*
CC(=O)Nc1ccc(S(=O)(=O)NCCC(=O)OCc2csc(CC(=O)Nc3ccccc3C)n2)cc1,51.1*,-14.7,-5.4,.,-8.4,-9.0,1.1,.
N#CC1(NC(=O)CN2C(=O)NC(Cc3c[nH]c4ccccc34)C2=O)CCCCC1 (stereo not drawn),12.0,-16.4,.,-0.4,.,.,.,.
O=c1[nH]cnc2c1sc1nc(C(F)F)cc(-c3ccccc3)c12,52.9*,-4.8,.,-0.8,.,.,7.5,.
CCOc1ccc(-n2c(-c3ccc(OC)cc3)c[n+]3c2CCCCC3)cc1,55.6*,34.4,-5.1,96.6*,110.1*,52.6,47.4*,45.7*
CCCNC(=O)C(Cc1ccc(I)cc1)NC(=O)c1ccc(C#N)cc1 (stereo not drawn),6.5,-14.9,.,-5.1,.,.,.,.
O=C(CCc1nnc2n(CCc3ccccc3)c(=O)c3ccccc3n12)NCCCN1CCCCC1,-16.6,-2.3,2.7,1.9,10.5,8.2,.,.
COc1ccc(NC2CCCN(C(=O)c3ccc(C)c(N4CCNC4=O)c3)C2)cc1 (stereo not drawn),-0.5,-4.7,5.9,.,-9.4,-6.3,.,.
CC(C)Cn1c(CNC(=O)c2ccccc2)nc2ccccc21,-5.1,1.9,5.0,-1.8,-16.3,-6.6,.,.
c1ccc(CN2CCN(C(c3ccccc3)c3ccccc3)CC2)cc1,24.6,8.7,-21.6,0.4,-3.3,18.8,.,.
Cn1ncc(S(=O)(=O)Cc2ccccc2)c(Cl)c1=O,25.3,-8.5,-3.8,2.5,-3.3,-9.8,.,.
Oc1ccc(/C=N/Nc2nc(N3CCCC3)nc(N3CCCC3)n2)cc1O,-10.3,11.6,-5.3,20.9,?,4.2,.,.
N=c1c(S(=O)(=O)c2ccc(Cl)cc2)cc2c(=O)n3ccccc3nc2n1CCc1ccccc1,63.3*,19.4,15.5,2.9,-0.5,57.9*,37.4,24.9
COc1ccc(CCNC(=O)CN2C(=O)COc3ccc(S(=O)(=O)N4CCCC4)cc32)c(OC)c1,-26.0,-4.2,-3.5,1.8,-2.0,-6.8,.,.
CCN(CC)CCNC(=O)c1ccc(NC(=O)c2ccc(C(=O)c3ccccc3)cc2)cc1,43.9,1.6,-17.0,0.5,-1.9,-40.0,.,.
CCn1cc([N+](=O)[O-])c(C(=O)N2N=C(c3ccc4ccccc4c3)CC2c2ccccc2O)n1 (stereo not drawn),61.2*,-3.4,36.4,2.7,14.1,41.0,58.6*,85.9*
CCCCn1c(/C=C/c2ccco2)nc2ccccc21,27.9,16.7,4.7,-4.2,-15.9,7.4,.,.
C=CCNc1nc(N(c2ccccc2)c2ccccc2)nc(-n2ccnc2)n1,19.4,49.6,18.2,0.4,17.6,36.1,.,.
Cc1cccc(COc2ccccc2C(=O)OCC(=O)N(C)c2c(N)n(Cc3ccccc3)c(=O)[nH]c2=O)c1,1.2,-8.2,9.1,.,2.9,11.6,.,.
Cc1c(C(=O)OCC(=O)Nc2ccc(S(N)(=O)=O)cc2)oc2c1ccc1ccccc12,52.3*,.,1.0,.,16.4,-14.6,23.0,.

# Screening results from PubChem BioAssay.
